Converted amounts (≈) assume the structure as drawn.
Legend:
Type in all cases: functional
Streptococcus pyogenes [1] = assay: Antibacterial activity against constitutive-resistant to macrolide, licosamide and streptogramin Streptococcus pyogenes 166 GR-Micro by broth microdilution method
Method in brief: (§1)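 MICs by CLSI broth microdilution with double dilutions, except that Streptococcus medium used 5% horse serum in place of lysed blood. Bacteria were pre-grown on Columbia agar with 5% sheep blood (streptococci) or Mueller–Hinton agar (staphylococci).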

Streptococcus pneumoniae [2] = assay: Antibacterial activity against erythromycin susceptible Streptococcus pneumoniae SP 030 by broth microdilution method
Method in brief: (§2)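 CLSI broth microdilution with double dilutions in 96-well plates. For streptococci, 5% horse serum replaced lysed blood in the medium. Inocula were grown on Columbia agar with 5% sheep blood for streptococci, Mueller–Hinton chocolate agar for H. influenzae, and Mueller–Hinton agar for staphylococci. Read-out is MIC in mg/L.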

Moraxella catarrhalis = assay: Antibacterial activity against Moraxella catarrhalis ATCC 23246 by broth microdilution method; method in brief: as §2
Staphylococcus aureus [3] = assay: Antibacterial activity against efflux mediated macrolide-resistant Staphylococcus aureus PK1 by broth microdilution method; method in brief: as §1
Streptococcus pyogenes [4] = assay: Antibacterial activity against erythromycin susceptible Streptococcus pyogenes 3565 by broth microdilution method; method in brief: as §2
Streptococcus pyogenes [5] = assay: Antibacterial activity against efflux mediated macrolide-resistant Streptococcus pyogenes Finland 2 by broth microdilution method; method in brief: as §1
Staphylococcus aureus [6] = assay: Antibacterial activity against constitutive-resistant to macrolide, licosamide and streptogramin Staphylococcus aureus PK2 by broth microdilution method; method in brief: as §1
Staphylococcus aureus [7] = assay: Antibacterial activity against Staphylococcus aureus ATCC 13709 by broth microdilution method; method in brief: as §2
Streptococcus pneumoniae [8] = assay: Antibacterial activity against constitutive-resistant to macrolide, licosamide and streptogramin Streptococcus pneumoniae 58 Spain by broth microdilution method; method in brief: as §1
Streptococcus pneumoniae [9] = assay: Antibacterial activity against efflux mediated macrolide-resistant Streptococcus pneumoniae Ci137 by broth microdilution method; method in brief: as §1
Escherichia coli = assay: Antibacterial activity against Escherichia coli ATCC 25922 by broth microdilution method; method in brief: as §2
Enterococcus faecalis = assay: Antibacterial activity against Enterococcus faecalis ATCC 29213 by broth microdilution method; method in brief: as §2
Streptococcus pyogenes [10] = assay: Antibacterial activity against inducible-resistant to macrolide, licosamide and streptogramin Streptococcus pyogenes Finland 11 by broth microdilution method; method in brief: as §1
Streptococcus pneumoniae [11] = assay: Antibacterial activity against inducible-resistant to macrolide, licosamide and streptogramin Streptococcus pneumoniae 134 GR-M by broth microdilution method; method in brief: as §1
Staphylococcus aureus [12] = assay: Antibacterial activity against inducible-resistant to macrolide, licosamide and streptogramin Staphylococcus aureus 90265/97 by broth microdilution method; method in brief: as §1
Haemophilus influenzae = assay: Antibacterial activity against Haemophilus influenzae ATTC 49247 by broth microdilution method; method in brief: as §2

**Q.** For CC[C@H]1OC(=O)[C@H](C)[C@@H](O[C@H]2C[C@@](C)(OC)[C@@H](O)[C@H](C)O2)[C@H](C)[C@@H](O[C@@H]2O[C@H](C)C[C@H](N(C)C)[C@H]2O)[C@](C)(O)C[C@@H](C)CN(C)[C@H](C)[C@@H](O)[C@]1(C)O [AZITHROMYCIN], which MIC (Streptococcus pyogenes [1]) is on record?
**A.** Its MIC is greater than 64 µg/mL.

**Q.** What about the MIC (Streptococcus pneumoniae [2]) of the same molecule?
**A.** Its MIC is no more than 0.125 µg/mL.

**Q.** What about the MIC (Moraxella catarrhalis) of the same molecule?
**A.** Its MIC is no more than 0.125 µg/mL.

**Q.** And the MIC (Staphylococcus aureus [3])?
**A.** The MIC was greater than 64 µg/mL.

**Q.** What about the MIC (Streptococcus pyogenes [4]) of the same molecule?
**A.** Its MIC is no more than 0.125 µg/mL.

**Q.** And the MIC (Streptococcus pyogenes [5])?
**A.** The MIC was 8 µg/mL (≈ 10.7 µM).

**Q.** And the MIC (Staphylococcus aureus [6])?
**A.** The MIC was greater than 64 µg/mL.

**Q.** And the MIC (Staphylococcus aureus [7])?
**A.** The MIC was 0.5 µg/mL (≈ 0.668 µM).

**Q.** And the MIC (Streptococcus pneumoniae [8])?
**A.** The MIC was greater than 64 µg/mL.

**Q.** What about the MIC (Streptococcus pneumoniae [9]) of the same molecule?
**A.** Its MIC is 8 µg/mL (≈ 10.7 µM).

**Q.** What about the MIC (Escherichia coli) of the same molecule?
**A.** The MIC was 2 µg/mL (≈ 2.67 µM).

**Q.** And the MIC (Enterococcus faecalis)?
**A.** The MIC was 4 µg/mL (≈ 5.34 µM).

**Q.** And the MIC (Streptococcus pyogenes [10])?
**A.** Its MIC is 16 µg/mL (≈ 21.4 µM).

**Q.** And the MIC (Streptococcus pneumoniae [11])?
**A.** The MIC was greater than 64 µg/mL.

**Q.** What about the MIC (Staphylococcus aureus [12]) of the same molecule?
**A.** The MIC was greater than 64 µg/mL.

**Q.** And the MIC (Haemophilus influenzae)?
**A.** The MIC was 1 µg/mL (≈ 1.34 µM).
